Source: ChEMBL document CHEMBL4330145, “Discovery of the Cyclic Lipopeptide Gacamide A by Genome Mining and Repair of the Defective GacA Regulator in Pseudomonas fluorescens Pf0-1” (2019)
≈ marks a conversion by molar mass, not a printed value. Calls of active or inactive are those of the source. No cut-off for these calls is given here.

Key:
Corynebacterium xerosis = test: Antibacterial activity against Corynebacterium xerosis after 24 hrs by agar diffusion assay; assay type: functional, organism-based
[1] = system: Stenotrophomonas maltophilia; test: Antibacterial activity against Stenotrophomonas maltophilia isolate O-16451 after 24 hrs by agar diffusion assay; assay type: functional, organism-based
In short: (§1)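 Plates of Columbia agar with 5% sheep blood were overlaid with 3 mL tryptic soy soft agar seeded with a TSB suspension of the test strain. Compound was diluted in DMSO to 1 mg/mL, and 3 μL was spotted on the agar surface. The inhibition-zone diameter was measured after 24 h at 37 °C. Clinical isolates were kept on Mueller−Hinton or blood agar.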

Staphylococcus aureus [2] = test: Antibacterial activity against methicillin sensitive Staphylococcus aureus isolate 5185 after 24 hrs by agar diffusion assay; assay type: functional, organism-based; in short: as §1
[3] = system: Stenotrophomonas maltophilia; test: Antibacterial activity against Stenotrophomonas maltophilia isolate I-10717 after 24 hrs by agar diffusion assay; assay type: functional, organism-based; in short: as §1
[4] = system: Staphylococcus epidermidis; test: Antibacterial activity against methicillin-resistant Staphylococcus epidermidis isolate LT-1324 after 24 hrs by agar diffusion assay; assay type: functional, organism-based
In short: (§2)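 Agar diffusion: 5% sheep blood Columbia agar plates overlaid with 3 mL tryptic soy soft agar seeded with a TSB suspension of the clinical isolate. Compound diluted in DMSO to 1 mg/mL, and 3 μL spotted on the agar surface. Inhibition zone diameter measured after 24 h at 37 °C. Strains were maintained on Mueller−Hinton or blood agar.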

Enterococcus faecium [5] = test: Antibacterial activity against Enterococcus faecium isolate I-11054 after 24 hrs by agar diffusion assay; assay type: functional, organism-based; in short: as §1
Micrococcus luteus = test: Antibacterial activity against Micrococcus luteus ATCC 4698 after 24 hrs by agar diffusion assay; assay type: functional, organism-based; conditions: NCTC 2665
Staphylococcus simulans = test: Antibacterial activity against Staphylococcus simulans isolate 22 after 24 hrs by agar diffusion assay; assay type: functional, organism-based; in short: as §1
Staphylococcus aureus [6] = test: Antibacterial activity against Staphylococcus aureus after 24 hrs by agar diffusion assay; assay type: functional, organism-based
Escherichia coli [7] = test: Antibacterial activity against Escherichia coli isolate I-11276b after 24 hrs by agar diffusion assay; assay type: functional, organism-based; in short: as §1
Erwinia amylovora = test: Antibacterial activity against Erwinia amylovora Ea153 after 24 hrs by agar diffusion assay; assay type: functional, organism-based
Pseudomonas fluorescens = test: Antibacterial activity against Pseudomonas fluorescence A506 after 24 hrs by agar diffusion assay; assay type: functional, organism-based
[8] = system: Agrobacterium tumefaciens; test: Antibacterial activity against Agrobacterium tumefaciens B6 after 24 hrs by agar diffusion assay; assay type: functional, organism-based
Staphylococcus aureus [9] = test: Antibacterial activity against methicillin sensitive Staphylococcus aureus isolate I-11574 after 24 hrs by agar diffusion assay; assay type: functional, organism-based; in short: as §1
Staphylococcus aureus [10] = test: Antibacterial activity against methicillin-resistant Staphylococcus aureus isolate LT-1338 after 24 hrs by agar diffusion assay; assay type: functional, organism-based; in short: as §2
Listeria welshimeri = test: Antibacterial activity against Listeria welshimeri DSM 20650 after 24 hrs by agar diffusion assay; assay type: functional
Citrobacter freundii = test: Antibacterial activity against Citrobacter freundii isolate I-11090 after 24 hrs by agar diffusion assay; assay type: functional, organism-based; in short: as §1
[11] = system: Klebsiella pneumoniae subsp. ozaenae; test: Antibacterial activity against Klebsiella pneumoniae subsp. ozaenae isolate I-10910 after 24 hrs by agar diffusion assay; assay type: functional, organism-based; in short: as §1
Enterococcus faecium [12] = test: Antibacterial activity against Enterococcus faecium isolate I-11305b after 24 hrs by agar diffusion assay; assay type: functional, organism-based; in short: as §1
[13] = system: Agrobacterium tumefaciens; test: Antibacterial activity against Agrobacterium tumefaciens C58 after 24 hrs by agar diffusion assay; assay type: functional, organism-based
[14] = system: Arthrobacter crystallopoietes; test: Antibacterial activity against Arthrobacter crystallopoietes DSM 20117 after 24 hrs by microtiter plate broth dilution assay; conditions: Crystallibacter crystallopoietes, DSM 20117, 24 h
Rhodococcus fascians = test: Antibacterial activity against Rhodococcus fascians A44A after 24 hrs by agar diffusion assay; assay type: functional, organism-based; conditions: Rhodococcoides fascians
Staphylococcus aureus [15] = test: Antibacterial activity against methicillin-resistant Staphylococcus aureus isolate LT-1334 after 24 hrs by agar diffusion assay; assay type: functional, organism-based; in short: as §2
[16] = system: Mycolicibacterium smegmatis; test: Antibacterial activity against Mycobacterium smegmatis after 24 hrs by agar diffusion assay; assay type: functional, organism-based
[17] = system: Pseudomonas syringae pv. tomato str. DC3000; test: Antibacterial activity against Pseudomonas syringae DC3000 after 24 hrs by agar diffusion assay; assay type: functional
Escherichia coli [18] = test: Antibacterial activity against Escherichia coli isolate O-19592 after 24 hrs by agar diffusion assay; assay type: functional, organism-based; in short: as §1
Pseudomonas aeruginosa = test: Antibacterial activity against Pseudomonas aeruginosa isolate I-10968 after 24 hrs by agar diffusion assay; assay type: functional, organism-based; in short: as §1
Candida albicans [19] = test: Antifungal activity against Candida albicans isolate I-11301 after 24 hrs by agar diffusion assay; assay type: functional, organism-based
Staphylococcus aureus [20] = test: Antibacterial activity against Staphylococcus aureus isolate 133 after 24 hrs by agar diffusion assay; assay type: functional, organism-based; in short: as §1
Candida albicans [21] = test: Antifungal activity against Candida albicans isolate I-11134 after 24 hrs by agar diffusion assay; assay type: functional, organism-based
Priestia megaterium = test: Antibacterial activity against Bacillus megaterium Km after 24 hrs by agar diffusion assay; assay type: functional, organism-based
Bacillus subtilis = test: Antibacterial activity against Bacillus subtilis 168 after 24 hrs by agar diffusion assay; assay type: functional, organism-based; conditions: subsp. subtilis str. 168

**Q.** For CCCCCCC[C@@H](O)CC(=O)N[C@H](CC(C)C)C(=O)N[C@H](CC(=O)O)C(=O)N[C@H](CCC(N)=O)C(=O)N[C@H](C(=O)N[C@H](CC(C)C)C(=O)N[C@H](CCC(N)=O)C(=O)N[C@@H]1COC(=O)[C@H]([C@@H](C)CC)NC(=O)[C@@H](CO)NC(=O)[C@H](CC(C)C)NC(=O)[C@H](CC(C)C)NC1=O)[C@H](C)CC, which Activity (Corynebacterium xerosis) is on record?
**A.** inactive

**Q.** And the Activity [1]?
**A.** inactive

**Q.** And the Activity (Staphylococcus aureus [2])?
**A.** inactive

**Q.** What about the Activity [3] of the same molecule?
**A.** inactive

**Q.** And the Activity [4]?
**A.** inactive

**Q.** And the Activity (Enterococcus faecium [5])?
**A.** inactive

**Q.** And the Activity (Micrococcus luteus)?
**A.** inactive

**Q.** What about the Activity (Staphylococcus simulans) of the same molecule?
**A.** inactive

**Q.** And the Activity (Staphylococcus aureus [6])?
**A.** inactive

**Q.** And the Activity (Escherichia coli [7])?
**A.** inactive

**Q.** What about the Activity (Erwinia amylovora) of the same molecule?
**A.** inactive

**Q.** And the Activity (Pseudomonas fluorescens)?
**A.** inactive

**Q.** And the Activity [8]?
**A.** inactive

**Q.** And the Activity (Staphylococcus aureus [9])?
**A.** inactive

**Q.** And the Activity (Staphylococcus aureus [10])?
**A.** inactive

**Q.** And the Activity (Listeria welshimeri)?
**A.** inactive

**Q.** And the Activity (Citrobacter freundii)?
**A.** inactive

**Q.** And the Activity [11]?
**A.** inactive

**Q.** What about the Activity (Enterococcus faecium [12]) of the same molecule?
**A.** inactive

**Q.** What about the Activity [13] of the same molecule?
**A.** inactive

**Q.** And the MIC [14]?
**A.** 32 µg/mL (≈ 22.9 µM)

**Q.** And the Activity (Rhodococcus fascians)?
**A.** inactive

**Q.** And the Activity (Staphylococcus aureus [15])?
**A.** inactive

**Q.** And the Activity [16]?
**A.** inactive

**Q.** What about the Activity [17] of the same molecule?
**A.** inactive

**Q.** What about the Activity (Escherichia coli [18]) of the same molecule?
**A.** inactive

**Q.** And the Activity (Pseudomonas aeruginosa)?
**A.** inactive

**Q.** And the Activity (Candida albicans [19])?
**A.** inactive

**Q.** And the Activity (Staphylococcus aureus [20])?
**A.** inactive

**Q.** What about the Activity (Candida albicans [21]) of the same molecule?
**A.** inactive

**Q.** What about the Activity (Priestia megaterium) of the same molecule?
**A.** inactive

**Q.** And the Activity (Bacillus subtilis)?
**A.** inactive
